STAT1 activator – STAT1 signaling activation | NIH 3T3 STAT1-luciferase reporter, IFN-gamma, luminescence; 100% = IFN-gamma alone, no compound | activation (% of control), % at 5.5 µM | hit rate 2.6% among 200,000 | AID 932;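 active means activation above the screen-wide mean activation plus 3 SD, cut at about 130% in these data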;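 further: raw ratio to IFN-gamma control signal so 100% means no change and 0% no light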
FLuc inh counter – inhibits firefly luciferase, flagging false hits in luciferase inhibition screens. inhibition, % at 10 µM. AID 1006. hit rate 1.5% among 200,000. P08659. ATPLite firefly luciferase biochemical luminescence, 10 min;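 active means inhibition above about 50% when tested at 10 µM, limit read from the data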
Target sequence (P08659 whole entry, looked up): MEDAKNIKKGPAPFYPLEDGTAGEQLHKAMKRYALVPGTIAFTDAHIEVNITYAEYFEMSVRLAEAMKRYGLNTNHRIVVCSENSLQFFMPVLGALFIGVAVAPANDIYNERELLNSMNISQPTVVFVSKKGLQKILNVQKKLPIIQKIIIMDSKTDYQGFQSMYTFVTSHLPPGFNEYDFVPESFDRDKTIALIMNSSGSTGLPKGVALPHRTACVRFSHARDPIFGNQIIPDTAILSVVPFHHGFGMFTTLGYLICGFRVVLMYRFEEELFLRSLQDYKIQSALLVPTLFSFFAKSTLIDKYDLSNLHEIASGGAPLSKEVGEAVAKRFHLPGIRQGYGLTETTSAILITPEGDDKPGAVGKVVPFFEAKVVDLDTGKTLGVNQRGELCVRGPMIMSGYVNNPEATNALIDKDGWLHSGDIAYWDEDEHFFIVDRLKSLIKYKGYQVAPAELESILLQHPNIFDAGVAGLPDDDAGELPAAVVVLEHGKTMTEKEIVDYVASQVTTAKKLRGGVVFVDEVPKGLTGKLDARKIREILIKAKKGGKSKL
NF-kB expr up – NF-kB expression increase, human neuronal cells | NF-kB reporter expression; hits give high values | fold change at 12.5 µM | hit rate 1.6% among 190,000; in the data active means fold change above about 3.3
FLuc act counter – firefly luciferase counter-screen for stimulation assays; ATPlite luciferase biochemical, luminescence, 10 min; 0 = ATP-free wells, 1 = DMSO control; activation factor at 10 µM; 200,000 tested, under 10 active;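 active means luciferase activation factor, scaled between plate controls, of at least 2 with compound at 10 µM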
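Assay system: Luciferase/luciferin reagent mix; Medium: PBS as buffer for the ATP substrate; Dosing: test compounds dosed from 2 mM stocks in 100% DMSO; Times: 10 min, room temperature; Signal: luminescence from luciferase reaction; Read-out: luciferase activation; Controls: No-ATP low control, compound-free enzyme-plus-ATP high control.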
APP 5'UTR act – activates APP 5'UTR luciferase reporter; SH-SY5Y APP 5'UTR luciferase reporter, luminescence; zero percent = DMSO vehicle wells; AID 1276; hit rate 1% among 190,000; activation, % at 2 µM;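 active means activation above a set limit, based on mean plus 3 SD of controls, cut at about 140% in these data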
STAT1 act conf – confirmation of STAT1 signaling activators; shares compounds with STAT1 activator; NIH 3T3 STAT1-luciferase reporter, IFN-gamma potentiation, luminescence; 100% = IFN-gamma EC80 alone, no compound; activation (% of control), % at 5.7 µM; hit rate 97% among 1,200; AID 1262;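 active means activation above a set limit carried over from the earlier primary STAT1 screen, cut at about 140% in these data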;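 further: simple ratio to median IFN-gamma plus DMSO wells so 0% means no light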
NFkB act STAT1ct – activates NF-kappaB, counter-screen to STAT1 activators | HEK293T NF-kB luciferase reporter, TNF-alpha stimulated, luminescence; 100% = TNF-alpha with vehicle only | hit rate 43% among 1,200 | AID 1306 | shares compounds with STAT1 activator | activation (% of control), % at 5.7 µM;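 active means activation above the mean of solvent-only control wells plus 3 SD, set per campaign, cut at about 130% in these data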;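 further: TNF-alpha given at a submaximal dose yielding about 80% of full reporter signal; values are well signal over median control so 100% means no change and 0% no light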
STAT3 act STAT1c – human STAT3 activation in STAT1 activator counter-screen. AID 1316. U3A cells STAT3-luciferase reporter, IL-6, luminescence; cells lack STAT1; 100 = IL-6 alone, no compound effect. shares compounds with STAT1 activator. activation (% of control), % at 5.7 µM. hit rate 46% among 1,200;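 active means activation above the solvent-only control well mean plus 3 SD, set per plate batch, cut at about 110% in these data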;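 further: 0% = no luminescence and 100% = median IL-6 plus DMSO wells; higher means more STAT3 reporter activation so hits are non-selective activators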
An asterisk follows results filed as active; . = no result shown. Rows were chosen to be rich in hits. Some 4.1% of all compounds tested hit in one or more screens of this group.

SMILES	STAT1 activator	FLuc inh counter	NF-kB expr up	FLuc act counter	APP 5'UTR act	others
COC(=O)c1c[nH]n2c(=O)cc(CCl)nc12	94.3	-7.0	1.31	1.1	9.4
COc1ccc2oc(=O)c(C(C)=O)cc2c1	102.2	-2.0	1.16	1	6.9
Cc1nn(-c2ccccc2)c(N)c1N=Nc1ccccc1	176.5*	10.4	6.8*	0.9	156.3*	STAT1 act conf=197.9*;NFkB act STAT1ct=139.8*;STAT3 act STAT1c=141.2*
O=c1[nH]c(CN2CCN(S(=O)(=O)c3cccs3)CC2)nc2c(Br)cc(Br)cc12	103.9	-4.2	0.95	1	13.1
O=C(NCCC1=CCCCC1)c1ccc([N+](=O)[O-])cc1	150.8*	21.1	4.85*	0.8	159.9*	STAT1 act conf=189.3*;NFkB act STAT1ct=118.2;STAT3 act STAT1c=160.5*
CCc1ccccc1N(C1=NCCCS1)S(=O)(=O)c1ccc(C(C)(C)C)cc1	95.6	3.6	0.75	1	30.4
Cc1nc2nc(-c3cccs3)cn2nc1C	152.5*	25.2	1.94	0.7	68.6	STAT1 act conf=165.4*;NFkB act STAT1ct=134.4*;STAT3 act STAT1c=104.4
Nc1nc(-c2ccc(Cl)cc2)nnc1-c1ccc(Br)cc1	165.4*	28.3	3.75*	0.7	193.7*	STAT1 act conf=191.1*;NFkB act STAT1ct=143.5*;STAT3 act STAT1c=105.2
O=C(CSc1nnc(NC(=O)c2ccco2)s1)Nc1ccc(F)cc1	100.7	15.6	1.09	0.8	-26.7
COC(=O)Cc1ccc(NC(=S)NN2CCOCC2)cc1	99.0	-1.2	0.98	1	-5.8
C/C(=N\NC(=O)c1ccco1)c1ccc(NC(=O)c2cccs2)cc1	154.2*	3.4	1.1	1	57.9	STAT1 act conf=111.0;NFkB act STAT1ct=119.4;STAT3 act STAT1c=97.8
CS(=O)(=O)N(Cc1ccc(Cl)cc1)c1ccc(C(=O)NCCSc2ccccn2)cc1	97.9	-3.4	0.92	1	4.3
CCOc1ccc2nc(NS(=O)(=O)Cc3ccccc3)sc2c1	106.7	2.6	2.38	1	-15.8
COc1ccc(NC(=O)N/C=C/c2ccc(Cl)cc2)cc1	117.8	0.3	1.11	1	16.3
Cc1ccc2nc(N3C(=O)C(O)=C(C(=O)c4cc5ccccc5o4)C3c3cccs3)sc2c1 (stereo not drawn)	153.8*	29.2	3.7*	0.7	160.4*	STAT1 act conf=162.4*;NFkB act STAT1ct=124.0;STAT3 act STAT1c=123.1*
C#CCN1C(=O)C(O)(c2c(C)[nH]c3ccccc23)c2ccccc21 (stereo not drawn)	.	.	.	.	24.1
COc1ccc(-c2csc(N3C(=N)SCC3=O)n2)cc1	164.1*	5.8	4.87*	0.9	73.8	STAT1 act conf=293.9*;NFkB act STAT1ct=104.3;STAT3 act STAT1c=112.1*
Cc1nc(SCc2ccccc2)nc2c1CCC2	147.8*	-1.3	2.53	1	115.1
CCN1CC(CN(C)Cc2nc(-c3ccc(OC)c4ccccc34)oc2C)CC1=O (stereo not drawn)	98.3	-6.9	0.97	1.1	29.6
Nc1c(C(=O)O)cnc2c(-c3ccc(Cl)cc3)cnn12	194.0*	58.4*	4.93*	0.4	122.0	STAT1 act conf=219.3*;NFkB act STAT1ct=131.9;STAT3 act STAT1c=152.1*
Cc1ccc(NC(=O)c2snc3ccc(Cl)cc23)cc1C	130.5*	0.1	1.73	1	92.2
CN(C)C(=O)c1nc2ccc(Cl)cn2c1CNCc1ccccc1OC(F)(F)F	104.2	-3.2	.	1	-0.9
Cc1nnc(SCC(=O)Nc2ccc(-c3nc4ccccc4s3)cc2)s1	156.3*	79.8*	5.64*	0.2	157.8*	STAT1 act conf=243.0*;NFkB act STAT1ct=109.1;STAT3 act STAT1c=85.6
O=C(Nc1ccc2oc(-c3ccncc3)nc2c1)c1ccccc1F	103.1	4.9	1.01	1	7.9
Cc1ccc(C(=O)/C=C/Nc2cccc([N+](=O)[O-])c2)o1	153.3*	62.5*	5.45*	0.4	111.5	STAT1 act conf=187.4*;NFkB act STAT1ct=124.7;STAT3 act STAT1c=106.4
SMILES	STAT1 activator	FLuc inh counter	NF-kB expr up	FLuc act counter	APP 5'UTR act	others
COc1ccc(N=c2sc3ccccc3n2C)cc1	151.0*	11.7	5.63*	0.9	134.5	STAT1 act conf=207.6*;NFkB act STAT1ct=134.7*;STAT3 act STAT1c=111.4*
Cc1c(-c2nc(N)nc(Nc3ccccc3)n2)oc2ccccc12	164.4*	-3.8	2.96	1	153.7*	STAT1 act conf=210.9*;NFkB act STAT1ct=147.7*;STAT3 act STAT1c=107.0
Cn1cccc1/C=C1\SC(=O)N(c2ccccc2)C1=O	159.4*	51.5*	2.83	0.5	117.4	STAT1 act conf=190.4*;NFkB act STAT1ct=128.6;STAT3 act STAT1c=101.7
O=C(CSc1nnnn1-c1cccc2c1CCCC2)N1CCCCC1	90.5	-2.9	1.06	1	-10.3
Cc1c(C(=O)N2CCc3ccccc32)oc2c1C(=O)CC(C)(C)C2	157.1*	8.4	2.76	0.9	33.5	STAT1 act conf=180.2*;NFkB act STAT1ct=134.4*;STAT3 act STAT1c=113.2*
COC(=O)/C=c1/sc2nc3ccccc3n2c1=O	97.3	-2.1	1.14	1	13.0
CC(C)(C)OC(=O)C(Cc1ccc(OC(C)(C)C)cc1)NC(=O)CNC(=O)OCc1ccccc1 (stereo not drawn)	99.5	-8.8	1.2	1.1	22.1
O=C(Nc1nc2ccccc2s1)NC1CCCCC1	160.7*	46.1	9.2*	0.5	144.4*	STAT1 act conf=226.3*;NFkB act STAT1ct=131.9;STAT3 act STAT1c=116.5*
Cc1ccccc1NCCNc1ccccc1C	101.6	-4.8	2.15	1	-0.9
O=C(COc1ccccc1)NC1=NCCS1	122.1	31.0	1.22	0.7	-6.2
CCn1c(C)nc2cc(C(=O)OC(C(F)(F)C(F)F)C(F)(F)C(F)F)ccc21	182.5*	1.7	0.9	1	-1.7	STAT1 act conf=181.8*;NFkB act STAT1ct=120.1;STAT3 act STAT1c=114.7*
O=C(Nc1cccnc1)c1noc2c1CCCC2	118.1	15.8	1.55	0.8	36.8
C=C(C)c1cccc(C(C)(C)NC(=O)N(Cc2ccccc2)Cc2ccco2)c1	93.7	-0.3	1.13	1	-25.2
CN(C)c1ccc(/C=N/NC(=S)NCc2ccco2)cc1	104.0	-2.5	1	1	32.0
CCOC(=O)c1cnc(/N=C/N(C)C)s1	106.4	-2.0	1.28	1	48.6
Cc1ccc(CNC(=O)CSc2c3c(nc4cc(Cl)ccc24)CCCC3)o1	93.8	-7.3	1.07	1.1	24.7
Cc1nn(-c2ccccc2)c(N)c1N=Nc1ccc(Cl)cc1	155.1*	-2.8	4.51*	1	107.8	STAT1 act conf=182.9*;NFkB act STAT1ct=129.1;STAT3 act STAT1c=107.8
Nc1nn(-c2ccccc2)c(N)c1N=Nc1ccccc1F	219.3*	39.8	13.8*	0.6	180.8*	STAT1 act conf=305.6*;NFkB act STAT1ct=124.9;STAT3 act STAT1c=107.1
Cc1ccc(-c2cc3nc(C)cc(NCc4ccco4)n3n2)cc1	150.7*	68.4*	4.09*	0.3	136.8*	STAT1 act conf=171.8*;NFkB act STAT1ct=113.8;STAT3 act STAT1c=109.3
O=c1cc(-c2ccccc2)[nH]n1-c1nc2ccccc2[nH]1	112.6	19.1	1.07	0.8	6.7
COc1cc(/C=N/OCC(=O)NC2CCCCC2C)ccc1OCc1ccc(Cl)cc1 (stereo not drawn)	157.7*	10.0	4.96*	0.9	140.9*	STAT1 act conf=181.7*;NFkB act STAT1ct=133.7*;STAT3 act STAT1c=107.1
COc1cccc(/C=N/n2c(-c3cccs3)n[nH]c2=S)c1	94.8	-1.7	1.24	1	-20.6
O=C(Nc1ncc(Cc2cccc(Cl)c2Cl)s1)C1CCCO1 (stereo not drawn)	143.8*	-2.1	3.1	1	81.1
CCCSc1nc(C)nc2c1c(=O)n(C)c(=O)n2C	105.7	-7.9	1.18	1.1	2.6
O=c1[nH]c2cc3c(cc2cc1C(c1nnnn1CC1CCCO1)N1CCCCCC1)OCCO3 (stereo not drawn)	97.5	-5.1	1.03	1.1	-8.5
